# TAAR1 antag: human TAAR1 antagonism | inhibition, % at 3 µM | hit rate 1.5% among 360,000 | AID 624466 | CHO RD-HGA16 TAAR1, Fluo-8 calcium fluorescence, antagonist;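 active means inhibition above a per-plate cutoff, the mean inhibition of test compounds on that plate plus 3 SD, cut at about 49% in these data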
#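 Test system: hTAAR1-expressing CHO RD-HGA16 cells, Gα16-coupled; Probe or stimulus: EC80 β-phenethylamine stimulus; Compound dosing: single nominal final test compound concentration of 3 µM; Timing: 140 s kinetic read after compound, 140 s after agonist; Signal: Fluo-8 calcium-sensitive fluorescence; Measure: % inhibition of agonist calcium response; Controls: DMSO and EC80 PEA controls.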
# CRFBP-R2 agonist: CRF-BP/CRF-R2 complex agonism; HEK293 CRF-R2/CRF-BP, calcium dye fluorescence (FLIPR); percent of saturating CRF peptide response; activation, % at 13.2 µM; hit rate 0.46% among 350,000; AID 588473;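 active means activation of at least 50%, plus an integration ratio under a set limit after plate pattern correction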
# ANO1 block: blocks the mouse calcium-activated chloride channel TMEM16A; AID 588511; Q8BHY3; hit rate 1.2% among 310,000; normalized B-score (activity score, 25-100; higher = stronger inhibition) at 10 µM; HEK293 TMEM16A/YFP iodide influx fluorescence, ionomycin;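 active means ratio plate-corrected score three or more library SD toward inhibition, starting fluorescence score within five deviations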;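 further: score derived from kinetic fluorescence span divided by baseline fluorescence per well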
# Target sequence (Q8BHY3 whole entry, looked up): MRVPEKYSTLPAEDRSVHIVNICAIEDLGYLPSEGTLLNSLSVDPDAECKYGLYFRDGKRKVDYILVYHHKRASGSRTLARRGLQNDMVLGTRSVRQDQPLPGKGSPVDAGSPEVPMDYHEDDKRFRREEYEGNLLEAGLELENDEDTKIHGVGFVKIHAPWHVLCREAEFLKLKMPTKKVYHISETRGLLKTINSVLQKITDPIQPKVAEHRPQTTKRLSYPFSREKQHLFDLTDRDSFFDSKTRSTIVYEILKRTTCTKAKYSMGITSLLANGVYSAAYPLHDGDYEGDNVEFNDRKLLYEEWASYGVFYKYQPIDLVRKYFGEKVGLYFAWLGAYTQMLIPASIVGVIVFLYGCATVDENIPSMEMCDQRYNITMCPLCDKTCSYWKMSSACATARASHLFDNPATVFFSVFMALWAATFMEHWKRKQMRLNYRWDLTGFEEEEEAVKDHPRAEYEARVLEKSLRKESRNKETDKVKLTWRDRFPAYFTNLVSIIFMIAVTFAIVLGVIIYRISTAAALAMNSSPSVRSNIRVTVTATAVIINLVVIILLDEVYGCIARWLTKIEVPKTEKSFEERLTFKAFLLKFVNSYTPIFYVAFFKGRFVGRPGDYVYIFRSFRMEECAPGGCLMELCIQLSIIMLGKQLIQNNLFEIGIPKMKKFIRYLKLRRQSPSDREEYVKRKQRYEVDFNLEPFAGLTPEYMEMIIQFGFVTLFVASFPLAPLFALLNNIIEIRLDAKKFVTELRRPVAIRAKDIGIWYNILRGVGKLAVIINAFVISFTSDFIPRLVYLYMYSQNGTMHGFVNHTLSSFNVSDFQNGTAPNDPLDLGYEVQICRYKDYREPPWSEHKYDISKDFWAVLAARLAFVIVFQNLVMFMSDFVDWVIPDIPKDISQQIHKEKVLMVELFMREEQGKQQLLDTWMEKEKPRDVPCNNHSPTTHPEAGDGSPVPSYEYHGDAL
# CRFBP-R2 block: CRF-BP/CRF-R2 complex antagonism | HEK293 CRF-R2/CRF-BP, CRF-induced calcium fluorescence | inhibition, % at 11.8 µM | AID 588475 | hit rate 0.59% among 350,000;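 active means inhibition of the ligand-induced calcium signal above about 50% at the single tested concentration, limit read from the data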
# TMEM16A act: activates or potentiates the mouse TMEM16A chloride channel; HEK293 TMEM16A/YFP-H148Q/I152L, iodide quench fluorescence; active compounds read low; Q8BHY3; AID 623877; hit rate 0.3% among 340,000; B-score at 10 µM;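 active means fluorescence-ratio B-score plate-corrected deviation score at least 3 library SD below zero, with starting fluorescence score within 5 deviations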;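 further: channel opened by trigger with iodide after compound preincubation; score built on the fluorescence ratio of max minus min over baseline; more negative score means more quench and so TMEM16A activation or potentiation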
# TAAR1 agonist: human TAAR1 agonism. Q96RJ0. CHO RD-HGA16 TAAR1, Fluo-8 calcium fluorescence; vehicle wells 0%, saturating PEA agonist 100%. activation, % at 3 µM. hit rate 0.99% among 360,000;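 active means activation above the mean activation of all test compounds in the run plus 3 SD, cut at about 38% in these data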
#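 System: CHO RD-HGA16 cells carrying human TAAR1 plus Gα16; Incubation: 17-24 h seeding, 75 min 37 °C dye, 30 min RT; Measured by: Fluo-8 fluorescence, 5 s baseline then 140 s kinetic read; Control set: DMSO and PEA EC100; Replication: single well for each compound.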
# nonsel antag count: nonselective antagonist in TAAR1 antagonist counter-screen | shares compounds with TAAR1 antag | counterscreen cell line, calcium fluorescence, antagonist mode | inhibition, % at 3 µM | hit rate 77% among 2,400 | AID 651780; in the data active means inhibition above about 22%;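 further: CHO-Ga16 host cells stimulated with ATP at an EC80 level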
# TAAR1 ant conf: confirmation of human TAAR1 antagonists | shares compounds with TAAR1 antag | TAAR1-expressing cells, fluorescence antagonist read-out | inhibition, % at 3 µM | hit rate 40% among 2,400 | AID 651785; in the data active means inhibition above about 49%;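 further: CHO-Ga16 host cells challenged with agonist PEA near its EC80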
# Ga16 nonsel ag: nonselective Ga16 agonist in TAAR1 antagonist counter-screen; shares compounds with TAAR1 antag; Ga16-expressing cells, calcium fluorescence, agonist counterscreen; activation, % at 3 µM; hit rate 18% among 2,400; AID 651953; in the data active means activation above about 12%
# TAAR1 ag counter: activates human TAAR1 in antagonist counter-screen; shares compounds with TAAR1 antag; hTAAR1 cell line, fluorescence activation, agonist mode; activation, % at 3 µM; hit rate 2% among 2,400; AID 651955; in the data active means activation above about 37%;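 further: CHO cells stably expressing TAAR1 with calcium dye readout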
# A number is an active result; . = inactive; / = not tested or not shown; ! = repeats disagree. Shown are actives, neighbours in structure and some others; about 3.9% of the full set was active somewhere.
SMILES,TAAR1 antag,CRFBP-R2 agonist,ANO1 block,CRFBP-R2 block,TMEM16A act,TAAR1 agonist,nonsel antag count,TAAR1 ant conf,Ga16 nonsel ag,TAAR1 ag counter
CCn1c(=O)c(C(=O)NCc2ccccc2)c(O)c2ccccc21,.,.,.,.,.,.,/,/,/,/
Cc1ccc(C)c(CN2CCCN(C(=O)Cn3ncc4c3-c3ccccc3OC4)C2)c1,59,.,.,.,.,.,23,.,12,.
Fc1ccc(CN2CCN(c3ncnc4scc(-c5ccc(F)cc5)c34)CC2)cc1,.,.,.,.,.,.,/,/,/,/
CCN=C1SC(C(=O)Nc2cccc(OCC)c2)CC(=O)N1CC (stereo unspecified),74,.,.,.,.,.,36,60,.,.
Cc1ccc(S(=O)(=O)N2CCOCC2)cc1NC(=O)Cn1c(=O)ccn(Cc2ccccc2)c1=O,.,.,/,.,.,.,/,/,/,/
COc1ccc(-c2csc(NC(=O)c3ccccc3NS(=O)(=O)c3ccc(F)c(F)c3)n2)cc1,54.9,.,100,84.3,.,.,60.1,71.4,.,.
Nc1c(S(=O)(=O)c2cccs2)c2nc3ccccc3nc2n1/N=C/c1cccc(O)c1,52.2,.,.,.,.,.,33.0,52.1,.,.
O=C(Cn1cc(C(=O)C2CC2)c2ccccc21)NCC1CCCO1 (stereo unspecified),.,.,.,.,.,.,/,/,/,/
O=C(Nc1ncccc1O)c1cccc(S(=O)(=O)N2CCc3ccccc32)c1,.,.,.,.,.,.,/,/,/,/
COc1ccc(C2CC(=O)C(c3cccc(F)c3)=CN2Cc2ccccc2)cc1 (stereo unspecified),.,/,/,/,/,.,/,/,/,/
COCC1CN(CCc2ccc(F)cc2)S(=O)(=O)c2c(OCCN3C(=O)[C@@H]4[C@H](C3=O)[C@@H]3C=C[C@H]4C3)cccc2O1 (stereo partly specified),63.0,/,/,/,/,.,36.4,58.2,.,.
COc1ccccc1N(C)S(=O)(=O)c1ccc(C(=O)NCCCN2CCCC2=O)cc1,.,.,/,.,/,.,/,/,/,/
CCCn1c(SC(C)C(=O)N2CCOCC2)nc2ccc(Br)cc2c1=O (stereo unspecified),.,.,.,.,.,.,/,/,/,/
COc1cccc(CN2CC(C(=O)NCCCCc3ccccn3)CCC2=O)c1 (stereo unspecified),.,.,.,.,.,.,/,/,/,/
COc1cc(C(=O)NCCOc2cccc3cccnc23)cc(OC)c1OC,74,.,.,.,.,.,34,55,.,.
NC(=O)c1ccc(NC(=O)Cc2ccc(S(=O)(=O)N3CCCCC3)cc2)cc1,.,.,/,.,.,.,/,/,/,/
CC(C)(C)NC(=O)COc1ccccc1C#N,.,.,.,.,.,.,/,/,/,/
COc1ccccc1N(C)S(=O)(=O)c1ccc(C(=O)NCc2ccc3c(c2)OCO3)cc1,67,.,.,.,.,.,31,53,.,.
COc1ccc(C(=O)COC(=O)CCCC(=O)NC2CCCCC2)cc1,.,.,.,.,.,.,/,/,/,/
O=C1c2cccc3c2C2(O)c4c1cccc4C(=O)c1cccc(c12)C3=O,71.0,.,/,.,/,.,32.8,50.9,.,.
COc1cc(C(=O)NCCc2c[nH]c3ccccc23)ccc1OCc1c(C)noc1C,63,.,.,.,.,.,31,.,.,.
CCCCCCCCNCCS(=O)(=O)NCCCCCCCC,.,.,/,.,/,.,/,/,/,/
